Calls of active or inactive are those of the source.
Legend:
Format in all cases: functional, cell-based
[1] = test system: BT-549; assay: Growth inhibition of human BT549 cells at 10^-5 M incubated for 48 hrs by sulforhodamine B assay
In short: (§1)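 Run in the NCI59 one-dose cell-line screen, with each compound tested at a single concentration of 1 × 10−5 M.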

[2] = test system: T47D; assay: Growth inhibition of human T47D cells at 10^-5 M incubated for 48 hrs by sulforhodamine B assay
In short: (§2)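 Tested at a single concentration of 1 × 10−5 M as part of the NCI59 cell-line one-dose screen.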

[3] = test system: Hs-578T; assay: Growth inhibition of human Hs 578T cells at 10^-5 M incubated for 48 hrs by sulforhodamine B assay; in short: as §1
[4] = test system: MCF7; assay: Growth inhibition of human MCF7 cells at 10^-5 M incubated for 48 hrs by sulforhodamine B assay; in short: as §1
[5] = test system: MDA-MB-231; assay: Growth inhibition of human MDA-MB-231 cells at 10^-5 M incubated for 48 hrs by sulforhodamine B assay; in short: as §1
[6] = test system: DU-145; assay: Growth inhibition of human DU145 cells at 10^-5 M incubated for 48 hrs by sulforhodamine B assay; in short: as §1
[7] = test system: UO-31; assay: Growth inhibition of human UO31 cells at 10^-5 M incubated for 48 hrs by sulforhodamine B assay; in short: as §2
[8] = test system: PC-3; assay: Growth inhibition of human PC3 cells at 10^-5 M incubated for 48 hrs by sulforhodamine B assay; in short: as §1
[9] = test system: SN12C; assay: Growth inhibition of human SN12C cells at 10^-5 M incubated for 48 hrs by sulforhodamine B assay; in short: as §1
[10] = test system: TK-10; assay: Growth inhibition of human TK10 cells at 10^-5 M incubated for 48 hrs by sulforhodamine B assay; in short: as §2
[11] = test system: RXF 393; assay: Growth inhibition of human RXF393 cells at 10^-5 M incubated for 48 hrs by sulforhodamine B assay; in short: as §1
[12] = test system: ACHN; assay: Growth inhibition of human ACHN cells at 10^-5 M incubated for 48 hrs by sulforhodamine B assay; in short: as §1
[13] = test system: CAKI-1; assay: Growth inhibition of human Caki1 cells at 10^-5 M incubated for 48 hrs by sulforhodamine B assay; in short: as §1
[14] = test system: A498; assay: Growth inhibition of human A498 cells at 10^-5 M incubated for 48 hrs by sulforhodamine B assay; in short: as §1
[15] = test system: 786-0; assay: Growth inhibition of human 786-0 cells at 10^-5 M incubated for 48 hrs by sulforhodamine B assay; in short: as §1
[16] = test system: NCI/ADR-RES; assay: Growth inhibition of human NCI/ADR-RES cells at 10^-5 M incubated for 48 hrs by sulforhodamine B assay; in short: as §1
[17] = test system: SK-OV-3; assay: Growth inhibition of human SKOV3 cells at 10^-5 M incubated for 48 hrs by sulforhodamine B assay; in short: as §1
[18] = test system: OVCAR-8; assay: Growth inhibition of human OVCAR8 cells at 10^-5 M incubated for 48 hrs by sulforhodamine B assay; in short: as §1
[19] = test system: OVCAR-4; assay: Growth inhibition of human OVCAR4 cells at 10^-5 M incubated for 48 hrs by sulforhodamine B assay; in short: as §1
[20] = test system: OVCAR-5; assay: Growth inhibition of human OVCAR5 cells at 10^-5 M incubated for 48 hrs by sulforhodamine B assay; in short: as §1
[21] = test system: IGROV-1; assay: Growth inhibition of human IGROV1 cells at 10^-5 M incubated for 48 hrs by sulforhodamine B assay; in short: as §1
[22] = test system: OVCAR-3; assay: Growth inhibition of human OVCAR3 cells at 10^-5 M incubated for 48 hrs by sulforhodamine B assay; in short: as §1
[23] = test system: UACC-62; assay: Growth inhibition of human UACC62 cells at 10^-5 M incubated for 48 hrs by sulforhodamine B assay; in short: as §2
[24] = test system: SK-MEL-5; assay: Growth inhibition of human SK-MEL-5 cells at 10^-5 M incubated for 48 hrs by sulforhodamine B assay; in short: as §1
[25] = test system: UACC-257; assay: Growth inhibition of human UACC257 cells at 10^-5 M incubated for 48 hrs by sulforhodamine B assay; in short: as §2
[26] = test system: SK-MEL-28; assay: Growth inhibition of human SK-MEL-28 cells at 10^-5 M incubated for 48 hrs by sulforhodamine B assay; in short: as §1
[27] = test system: MDA-MB-435; assay: Growth inhibition of human MDA-MB-435 cells at 10^-5 M incubated for 48 hrs by sulforhodamine B assay; in short: as §1
[28] = test system: SK-MEL-2; assay: Growth inhibition of human SK-MEL-2 cells at 10^-5 M incubated for 48 hrs by sulforhodamine B assay; in short: as §1
[29] = test system: M14; assay: Growth inhibition of human M14 cells at 10^-5 M incubated for 48 hrs by sulforhodamine B assay; in short: as §1
[30] = test system: U-251; assay: Growth inhibition of human U251 cells at 10^-5 M incubated for 48 hrs by sulforhodamine B assay; in short: as §2
[31] = test system: LOX IMVI; assay: Growth inhibition of human LOXIMVI cells at 10^-5 M incubated for 48 hrs by sulforhodamine B assay; in short: as §1
[32] = test system: SNB-19; assay: Growth inhibition of human SNB19 cells at 10^-5 M incubated for 48 hrs by sulforhodamine B assay; in short: as §1
[33] = test system: SNB-75; assay: Growth inhibition of human SNB75 cells at 10^-5 M incubated for 48 hrs by sulforhodamine B assay; in short: as §1
[34] = test system: SF-539; assay: Growth inhibition of human SF539 cells at 10^-5 M incubated for 48 hrs by sulforhodamine B assay; in short: as §1
[35] = test system: SF-268; assay: Growth inhibition of human SF268 cells at 10^-5 M incubated for 48 hrs by sulforhodamine B assay; in short: as §1
[36] = test system: SF-295; assay: Growth inhibition of human SF295 cells at 10^-5 M incubated for 48 hrs by sulforhodamine B assay; in short: as §1
[37] = test system: SW-620; assay: Growth inhibition of human SW620 cells at 10^-5 M incubated for 48 hrs by sulforhodamine B assay; in short: as §2
[38] = test system: HT-29; assay: Growth inhibition of human HT-29 cells at 10^-5 M incubated for 48 hrs by sulforhodamine B assay; in short: as §1
[39] = test system: KM12; assay: Growth inhibition of human KM12 cells at 10^-5 M incubated for 48 hrs by sulforhodamine B assay; in short: as §1
[40] = test system: HCT-116; assay: Growth inhibition of human HCT116 cells at 10^-5 M incubated for 48 hrs by sulforhodamine B assay; in short: as §1
[41] = test system: HCT-15; assay: Growth inhibition of human HCT15 cells at 10^-5 M incubated for 48 hrs by sulforhodamine B assay; in short: as §1
[42] = test system: HCC 2998; assay: Growth inhibition of human HCC2998 cells at 10^-5 M incubated for 48 hrs by sulforhodamine B assay; in short: as §1
[43] = test system: NCI-H522; assay: Growth inhibition of human NCI-H522 cells at 10^-5 M incubated for 48 hrs by sulforhodamine B assay; in short: as §1
[44] = test system: COLO 205; assay: Growth inhibition of human COLO205 cells at 10^-5 M incubated for 48 hrs by sulforhodamine B assay; in short: as §1
[45] = test system: NCI-H460; assay: Growth inhibition of human NCI-H460 cells at 10^-5 M incubated for 48 hrs by sulforhodamine B assay; in short: as §1
[46] = test system: NCI-H23; assay: Growth inhibition of human NCI-H23 cells at 10^-5 M incubated for 48 hrs by sulforhodamine B assay; in short: as §1
[47] = test system: NCI-H322M; assay: Growth inhibition of human NCI-H322M cells at 10^-5 M incubated for 48 hrs by sulforhodamine B assay; in short: as §1
[48] = test system: NCI-H226; assay: Growth inhibition of human NCI-H226 cells at 10^-5 M incubated for 48 hrs by sulforhodamine B assay; in short: as §1
[49] = test system: HOP-62; assay: Growth inhibition of human HOP62 cells at 10^-5 M incubated for 48 hrs by sulforhodamine B assay; in short: as §1
[50] = test system: HOP-92; assay: Growth inhibition of human HOP92 cells at 10^-5 M incubated for 48 hrs by sulforhodamine B assay; in short: as §1
[51] = test system: A549; assay: Growth inhibition of human A549/ATCC cells at 10^-5 M incubated for 48 hrs by sulforhodamine B assay; in short: as §1
[52] = test system: EKVX; assay: Growth inhibition of human EKVX cells at 10^-5 M incubated for 48 hrs by sulforhodamine B assay; in short: as §1
[53] = test system: SR; assay: Growth inhibition of human SR cells at 10^-5 M incubated for 48 hrs by sulforhodamine B assay; in short: as §1
[54] = test system: MOLT-4; assay: Growth inhibition of human MOLT4 cells at 10^-5 M incubated for 48 hrs by sulforhodamine B assay; in short: as §1
[55] = test system: RPMI-8226; assay: Growth inhibition of human RPMI8226 cells at 10^-5 M incubated for 48 hrs by sulforhodamine B assay; in short: as §1
[56] = test system: K562; assay: Growth inhibition of human K562 cells at 10^-5 M incubated for 48 hrs by sulforhodamine B assay; in short: as §1
[57] = test system: CCRF-CEM; assay: Growth inhibition of human CCRF-CEM cells at 10^-5 M incubated for 48 hrs by sulforhodamine B assay; in short: as §1
[58] = test system: HL-60(TB); assay: Growth inhibition of human HL-60(TB) cells at 10^-5 M incubated for 48 hrs by sulforhodamine B assay
In short: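 Run in the NCI59 cell-line one-dose screen, with each compound tested at a single concentration of 1 × 10−5 M.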

Measured: growth inhibition (GI)

CC[C@H](C)C(=O)O[C@@H]1[C@@H]2[C@@H](OC(=O)C(C)C)[C@@]34O[C@]2(O)[C@@](C)([C@@H](CC(=O)OC)C1(C)C)[C@H]3CC[C@]1(C)C4=CC(=O)O[C@H]1C1=CC(O)OC1=O (stereo partly drawn)
inactive: all assays above
